# According to ChEMBL document CHEMBL1275434, “In vitro evaluation of CBR-2092, a novel rifamycin-quinolone hybrid antibiotic: studies of the mode of action in Staphylococcus aureus” (Antimicrob Agents Chemother, 2008):
# Calls of active or inactive are those of the source. The calls are words filed in the database; no cut-off is given here.
# Legend:
# Staphylococcus aureus [1] = test: Inhibition of DNA synthesis in quinolone-resistant Staphylococcus aureus CB814 harboring gyrA S84L and parC S80F mutant genes assessed as decrease in [methyl-3H]thymidine incorporation at 0.5 ug/ml; assay type: functional, organism-based
# In short: (§1)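 Macromolecular synthesis time course in S. aureus, measuring incorporation of [methyl-3H]thymidine (DNA), [5,6-3H]uridine (RNA) or [2,3-3H]D-alanine (cell wall). At each time point, incorporation is expressed as percent of the DMSO-treated control culture. Incorporation at time zero is set to 100%.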
# Staphylococcus aureus [2] = test: Antimicrobial activity against wild-type Staphylococcus aureus CB190 by agar dilution method; assay type: functional
# In short: (§2)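 CLSI agar dilution MIC with cation-adjusted Mueller-Hinton (MHII) agar as the base medium.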
# Staphylococcus aureus [3] = test: Antimicrobial activity against Staphylococcus aureus CB1887 harboring rpoB R484H, L520 deficient gyrA, […], R236 duplicated parC and parC H103Y mutant genes selected after ABT-719 exposure for 20 days by broth microdilution method; assay type: functional; settings: CB1887, 480 h
# In short: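 CLSI broth microdilution MIC in MHII with 0.002% polysorbate 80 against strains from 20–21 days of stepwise passage of rifamycin- and/or quinolone-resistant parents; CBR-2092 passages used MHII with 0.002% polysorbate 80.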
# Staphylococcus aureus [4] = test: Antimicrobial activity against Staphylococcus aureus CB1883 harboring rpoB R484H mutant gene, L520 deficient gyrA gene, gyrA S84L mutant gene and R236 duplicated par C gene by agar dilution method; assay type: functional
# In short: (§3)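 CLSI agar dilution MIC on MHII base medium against stepwise-passage isolates; passage was in MHII broth without polysorbate 80, daily at 37°C.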
# Staphylococcus aureus [5] = test: Antimicrobial activity against Staphylococcus aureus CB814 harboring gyrA […] and parc S80F mutant genes by broth microdilution method; assay type: functional
# In short: (§4)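 CLSI broth microdilution MIC in cation-adjusted Mueller-Hinton (MHII) broth supplemented with 0.002% (vol/vol) polysorbate 80, included to limit compound loss to plastic surfaces.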
# Staphylococcus aureus [6] = test: Antimicrobial activity against Staphylococcus aureus CB1953 harboring rpoB H481Y, gyrA S84L, gyrA V598I, parC S80F, parC R570H mutant genes selected after CBR-2092 exposure for 7 days by agar dilution method; assay type: functional; settings: CB1953, 168 h
# In short: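 CLSI agar dilution MIC on MHII base medium against strains from multistep passage (up to 20–21 days) of parents with preexisting rifamycin and/or quinolone resistance.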
# Staphylococcus aureus [7] = test: Activity at Staphylococcus aureus wild-type DNA topoisomerase 4 subunit ParC
# In short: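 Recombinant S. aureus topoisomerase IV (wild-type ParC with ParE; specific activity 25 to 30 U per μg). Stopped with SDS/proteinase K. Linear DNA quantified on gel; CC50 is the mean of two or more assays.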
# Staphylococcus aureus [8] = test: Antimicrobial activity against Staphylococcus aureus CB1954 harboring rpoB H481Y, gyrA S84L, K809 deficient gyrA, parC S80F, parC A523D mutant genes selected after CBR-2092 exposure for 7 days by agar dilution method; assay type: functional; settings: CB1954, 168 h; in short: as §2
# Staphylococcus aureus [9] = test: Antimicrobial activity against Staphylococcus aureus CB1430 harboring rpoB H481Y, parE E474K and gyrA S84L mutant genes selected after 0.18 ug/ml drug exposure by broth microdilution method; assay type: functional
# In short: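 CLSI broth microdilution MIC in cation-adjusted Mueller-Hinton (MHII) broth with 0.002% (vol/vol) polysorbate 80. Single-step mutants were selected on agar […], purified by drug-free passage, their phenotype re-verified, and resistance loci sequenced.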
# Staphylococcus aureus [10] = test: Antimicrobial activity against rifampin-sensitive Staphylococcus aureus CB190 harboring rpoB D471G mutant gene by broth microdilution method; assay type: functional; in short: as §4
# Staphylococcus aureus [11] = test: Antimicrobial activity against Staphylococcus aureus CB1884 by agar dilution method; assay type: functional; in short: as §3
# Staphylococcus aureus [12] = test: Antimicrobial activity against rifampin-sensitive Staphylococcus aureus CB190 harboring rpoB H472 mutant gene by broth microdilution method; assay type: functional; in short: as §4
# Staphylococcus aureus [13] = test: Antimicrobial activity against Staphylococcus aureus CB1880 harboring rpoB R484H mutant gene by agar dilution method; assay type: functional; in short: as §3
# Staphylococcus aureus [14] = test: Antimicrobial activity against Staphylococcus aureus CB1882 harboring rpoB R484H mutant gene, L520 deficient gyrA gene and R236 duplicated parC gene by agar dilution method; assay type: functional; in short: as §3
# Staphylococcus aureus [15] = test: Antimicrobial activity against Staphylococcus aureus CB1871 harboring rpoB H481Y mutant gene by broth microdilution method
# Staphylococcus aureus [16] = test: Inhibition of cell wall synthesis in quinolone-resistant Staphylococcus aureus CB814 harboring gyrA S84L and parC S80F mutant genes assessed as decrease in [2,3-3H]D-alanine incorporation at 0.5 ug/ml; assay type: functional, organism-based; in short: as §1
# Staphylococcus aureus [17] = test: Antimicrobial activity against Staphylococcus aureus CB1354 harboring rpoB H481Y, parC S80F, parE R455H and gyrA S84L mutant genes selected after 0.53 ug/ml drug exposure by broth microdilution method; assay type: functional
# Staphylococcus aureus [18] = test: Antimicrobial activity against Staphylococcus aureus CB1335 harboring rpoB H481Y, parC S80F, parE E474Q and gyrA S84L mutant genes selected after 0.8 ug/ml drug exposure by broth microdilution method; assay type: functional
# Staphylococcus aureus [19] = test: Antimicrobial activity against Staphylococcus aureus CB1523 harboring rpoB H481Y and gyrA A26V mutant genes selected after 0.25 ug/ml drug exposure by broth microdilution method; assay type: functional
# In short: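 CLSI broth microdilution in cation-adjusted Mueller-Hinton (MHII) broth supplemented with 0.002% (vol/vol) polysorbate 80 to limit compound loss to plastic. Strains are spontaneous single-step mutants isolated on agar from an rpoB H481Y parent (RN4220 background), purified through drug-free passage with the resistance phenotype re-verified as stable before testing; target loci genotyped by PCR amplification and sequencing.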
# Staphylococcus aureus [20] = test: Antimicrobial activity against Staphylococcus aureus CB190 by broth microdilution method; assay type: functional
# Staphylococcus aureus [21] = test: Inhibition of cell wall synthesis in Staphylococcus aureus CB190 assessed as decrease in [2,3-3H]D-alanine incorporation at 0.5 ug/ml; assay type: functional, organism-based
# Staphylococcus aureus [22] = test: Antimicrobial activity against Staphylococcus aureus CB1947 harboring rpoB H481Y, gyrA S84L, E697 deficient gyrA, parC G167V mutant genes selected after CBR-2092 exposure for 20 days by agar dilution method; settings: CB1947, 480 h
# Staphylococcus aureus [23] = test: Antimicrobial activity against Staphylococcus aureus CB1884 harboring rpoB R484H mutant gene, L520 deficient gyrA gene, gyrA S84L mutant gene, R236 duplicated par C gene and parC H103Y mutant gene by agar dilution method; assay type: functional; in short: as §3
# Staphylococcus aureus [24] = test: Antimicrobial activity against Staphylococcus aureus CB1353 harboring rpoB H481Y, parC S80F, parE V458G and gyrA S84L mutant genes selected after 0.53 ug/ml drug exposure by broth microdilution method; assay type: functional
# Staphylococcus aureus [25] = test: Antimicrobial activity against Staphylococcus aureus CB814 harboring fluoroquinolone-resistant gyrA S84L and parC S80F mutant genes by broth microdilution method; assay type: functional; in short: as §4
smiles,measurement,setting,value
CO[C@H]1/C=C/O[C@@]2(C)Oc3c(C)c(O)c4c(O)c(c(/C=N/N5CCC(N(C)C6([C@@H]7CCN(c8c(F)cn9c(=O)c(C(=O)O)cc(C%10CC%10)c9c8C)C7)CC6)CC5)c(O)c4c3C2=O)NC(=O)/C(C)=C\C=C\[C@H](C)[C@H](O)[C@@H](C)[C@@H](O)[C@@H](C)[C@H](OC(C)=O)[C@@H]1C,Activity,Staphylococcus aureus [1],Active
same,MIC,Staphylococcus aureus [2],0.008 µg/mL
same,MIC,Staphylococcus aureus [3],> 250 µg/mL
same,MIC,Staphylococcus aureus [4],1 µg/mL
same,MIC,Staphylococcus aureus [5],0.015 µg/mL
same,MIC,Staphylococcus aureus [6],2 µg/mL
same,CC50,Staphylococcus aureus [7],1700 nM
same,MIC,Staphylococcus aureus [8],2 µg/mL
same,MIC,Staphylococcus aureus [9],16 µg/mL
same,MIC,Staphylococcus aureus [10],0.25 µg/mL
same,MIC,Staphylococcus aureus [11],4 µg/mL
same,MIC,Staphylococcus aureus [12],0.12 µg/mL
same,MIC,Staphylococcus aureus [13],0.032 µg/mL
same,MIC,Staphylococcus aureus [14],0.5 µg/mL
same,MIC,Staphylococcus aureus [15],0.12 µg/mL
same,Activity,Staphylococcus aureus [16],Active
same,MIC,Staphylococcus aureus [17],16 µg/mL
same,MIC,Staphylococcus aureus [18],> 16 µg/mL
same,MIC,Staphylococcus aureus [19],1 µg/mL
same,MIC,Staphylococcus aureus [20],0.015 µg/mL
same,Activity,Staphylococcus aureus [21],Active
same,MIC,Staphylococcus aureus [22],1 µg/mL
same,MIC,Staphylococcus aureus [23],4 µg/mL
same,MIC,Staphylococcus aureus [24],16 µg/mL
same,MIC,Staphylococcus aureus [25],0.015 µg/mL
